Only some compounds are listed: those with a hit (about 4.8% of all), similar ones and a draw of the others.
CSC inhib: blocks cancer stem cells | cancer stem cell-like cells viability, luminescence | inhibition, % at 7.5 µM | 300,000 compounds, 1.1% hits; in the data active = inhibition above about 75%; tested in HMLE shEcad cells
Mot1-301 SUMO: inhibitors of SUMOylation pathway: yeast Mot1-301 growth rescue; AID 2716; 320,000 compounds, 1% hits; growth rescue, % at 18.8 µM; S. cerevisiae Mot1-301 growth rescue, ATP luminescence, 38.5C; percent above DMSO median, 100 means doubled;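 active = every valid replicate shows activation above 250% relative to neutral control wells; inactive = the rest, any valid replicate at or below 250%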;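 note: OY570 slx delta 5 strain wells were the positive control but not used for scaling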
WT yeast gro inh: growth inhibition of WT yeast, mitochondrial fusion screen; 190,000 compounds, 2.1% hits; inhibition, % at 10 µM; mitochondrial fusion phenotypic screen, WT strain; in the data active = inhibition above about 58%; tested in S. cerevisiae
Efflux pump mplx: blocks antifungal efflux pumps in multiplex yeast assay; S. cerevisiae Candida pump triplex, Nile Red efflux; inhibition, % at 10 µM; 330,000 compounds, 0.44% hits; AID 485275;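 active = plate passing quality check with inhibition over a set limit, or well fluorescence over plate mean plus 4 SD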;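 note: Nile Red retained in pooled yeast measured as flow cytometry median fluorescence; 0% = buffer negative control and 100% = Enniatin B positive control; higher means more Nile Red kept so more efflux inhibition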
Beta apoptosis: blocks beta cell apoptosis; 300,000 compounds, 0.8% hits; INS-1E cytokine-induced death, ATP luminescence, 48 h; percent of positive-control rescue, neutral wells zero; protection from apoptosis, % (no concentration beside the values); AID 435005;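 active = Every replicate reaches about 75%, or at least half do and their mean reaches it too, limit read from the data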;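 note: 0% = cytokine-treated negative control wells and 100% = positive control rescue; higher means more ATP so stronger rescue from cytokine killing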
T cruzi repl: T. cruzi replication inhibition; T. cruzi beta-gal in NIH3T3, luminescence, 90 h; inhibition, % (no concentration beside the values); 300,000 compounds, 1.4% hits; AID 1885;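 active = mean inhibition across valid replicates above about 55%, limit read from the data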;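 note: signal also drops with host cell toxicity which is not excluded here; 0% = plate median of DMSO wells and 100% = zero luminescence signal; higher percent means less beta-gal luminescence so fewer parasites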
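System – NIH/3T3 host cells with β-galactosidase reporter T. cruzi · Doses – single 50 nL compound addition per well in DMSO · Reagent – 5000 T. cruzi trypomastigotes/well · Medium – Low-serum DMEM with 2% FBS · Timing – ≥90 h infection period, 3 h prior cell attachment · Evaluation – parasite load inhibition, % · Technique – GalScreen luminescence, 60 min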
* hit, by the source's call; . = not tested or not shown.

SMILES	CSC inhib	Mot1-301 SUMO	WT yeast gro inh	Efflux pump mplx	Beta apoptosis	T cruzi repl
COc1cccc(NC(=O)c2cc([N+](=O)[O-])ccc2NCc2cccnc2)c1	-12	-9	-10	0	-4	-7
COC(=O)C1=C(CCc2ccccc2)NC(=O)NC1c1ccc([N+](=O)[O-])cc1 (configuration not stated)	-1	437	.	0	-8	-15
Cc1cc(N/N=C/c2ccc(O)c(C)c2O)nc(-c2ccccc2O)n1	113*	126	76*	0	16	59*
O=C(CN1CCC(O)(c2ccc3c(c2)OCO3)CC1)OC1CCCCC1	.	8	20	0	.	5
CN1CCN(Cc2nc3c(c(=O)n(C)c(=O)n3C)n2Cc2ccccc2Cl)CC1	.	.	14	.	.	.
CN(CC1CCCN(CCc2cccc(C(F)(F)F)c2)C1)C(=O)c1cc2ccccc2o1 (configuration not stated)	.	.	.	.	.	65*
CCC(NC(=O)Nc1nnc(C(F)(F)F)s1)(C(F)(F)F)C(F)(F)F	-17	-30	40	0	124*	62*
CC(=O)C1=C(c2cccc([N+](=O)[O-])c2)N(C(C)=O)n2c(C)nnc2S1	21	156	60*	0	2	36
S=c1[nH]c(-c2ccccc2)cn1/N=C/c1ccccc1Br	23	14	68*	0	18	19
COC(=O)C1C(=O)C2=C(CC1C)NC(=O)CC2c1ccccc1 (configuration not stated)	-18	122	0	0	-11	-5
Cc1ccc(CN2C(=O)c3ccccc3NC2c2cc(Br)ccc2O)cc1 (configuration not stated)	110*	36	.	0	3	11
O=C(Nc1ccc([N+](=O)[O-])cc1)Nc1ccc(OC(F)F)c(Cl)c1	103*	12	84*	0	132*	.
Cc1ccc(COc2ccccc2C(=S)N2CCCC2)cc1	-6	-2	61*	0	-4	-5
CCCCCc1cc(=O)oc2c(C(CCN(CC)CC)c3cc(OC)c(OC)c(OC)c3)c(OC)cc(OC)c12 (configuration not stated)	107*	-38	.	0	31	48
COc1cccc(-c2cc3nc4c(c(NCC(C)(C)CN(C)C)n3n2)CCCC4)c1	49	4	33	0	20	61*
CN(CC(=O)Nc1cccc(F)c1)C(=O)c1ccccc1OCC(=O)Nc1cccc(C(F)(F)F)c1	3	7	.	0	8	61*
Cc1ccc(S(=O)(=O)N2CCN(CC(=O)N/N=C/C=C/c3ccccc3)CC2)cc1	-13	-6	-3	0	-5	-15
Fc1cccc(Cl)c1CNc1ccc(N2CCCC2)cc1	6	147	14	0	51	94*
COC(=O)N=Nc1c(O)[nH]c2ccc(Br)cc12	8	0	.	0	-6	8
CCCc1cc(=O)[nH]c(SCC(=O)Nc2sc(C(N)=O)c(C)c2C(=O)OCCOC)n1	94*	-18	.	0	1	.
Cc1ccc(CN(C)C(=O)COC(=O)CSc2cc(C)c3ccccc3n2)cc1	-12	31	.	0	-7	.
CC(C)[C@H](NC(=O)c1ccc(Br)cc1)C(=O)NC1CCCCC1	.	.	.	0	.	.
O=C(Nc1cccc(Cl)c1)NC1CCN(C2CCCCC2)C1 (configuration not stated)	2	-9	.	0	2	-3
COc1ccccc1NNC(=O)c1cc(C(C)(C)C)nn1Cc1ccccc1	30	8	.	0	-1	29
CCCCC(=O)NC(c1ccc([N+](=O)[O-])cc1)c1c(O)ccc2ccccc12 (configuration not stated)	65	61	82*	0	33	2
COC(=O)c1cc(NC(=O)CSc2nnc(CN3CCOCC3)n2C)ccc1Cl	6	3	-18	0	-7	6
c1ccc(Nc2nc(-c3ccccn3)cs2)cc1	7	61	46	0	1	43
CCC(=O)N1CCN(c2ccc(NC(=O)c3ccc([N+](=O)[O-])o3)cc2Cl)CC1	.	.	66*	.	.	29
Cc1nn(Cc2ccc(F)cc2)c(Cl)c1/C=N/NC(=O)c1cccnc1	-6	1	-18	0	-3	3
